Compound activity: PubChem, Johns Hopkins Ion Channel Center
KCNQ1 inh: inhibitors of human KCNQ1 channel, primary screen, cell-based, thallium flux, high-throughput; hit rate 1.3% among 310,000; CHO-K1 KCNQ1, FluxOR thallium flux fluorescence; hits give high values; AID 2642, 2010; B-score at 10 µM;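 active means compounds whose thallium flux B-score, printed positive for inhibition, exceeds three library SD while starting fluorescence stays within three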;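 further: channel opened by potassium depolarization with thallium stimulus after 20 min compound exposure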
hERG rescue: hERG rescue from dofetilide block, primary screen, cell-based, CHO-hERG, FluxOR thallium flux, dofetilide IC70; hit rate 0.51% among 310,000; dofetilide IC70 present; Voltage-gated inwardly rectifying potassium channel KCNH2 (Homo sapiens), Q12809; activation (rescue from dofetilide block), less the hit threshold, % at 10 µM;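 active means activation above the mean of controls blocked by dofetilide plus 5 SD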;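 further: thallium influx through hERG after potassium depolarization seen as dye fluorescence rise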
KCNK3 block: human KCNK3 channel inhibitors, primary screen, CHO cells, FluxOR thallium flux, B-score. hit rate 0.84% among 340,000. Potassium channel subfamily K member 3 (Homo sapiens), O14649. B-score at 10 µM. AID 602410, 2012. FluxOR fluorescence; hits give low values;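 active means B-score under library mean minus 4 SD, starting fluorescence ratio at most library mean plus 5 SD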;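 further: more negative B-score means stronger inhibition of thallium flux through KCNK3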
Kir21 block: inhibitors of mouse Kir2.1 inward-rectifier potassium channel; B-score at 10 µM; Inward rectifier potassium channel 2 (Mus musculus), P35561; hit rate 0.85% among 310,000; HEK293-Kir2.1, FluxOR thallium flux fluorescence; hits give low values;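 active means fluorescence ratio B-score at or below minus 3 SD of library scores, with starting-brightness B-score within 2 SD, cut at about -4.2 in these data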;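 further: channel flux triggered by added potassium and thallium sulfate stimulus; B-score of peak minus minimum fluorescence over baseline after thallium stimulus; more negative B-score means stronger Kir2.1 block with less thallium influx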
Target sequence (P35561 whole entry, looked up): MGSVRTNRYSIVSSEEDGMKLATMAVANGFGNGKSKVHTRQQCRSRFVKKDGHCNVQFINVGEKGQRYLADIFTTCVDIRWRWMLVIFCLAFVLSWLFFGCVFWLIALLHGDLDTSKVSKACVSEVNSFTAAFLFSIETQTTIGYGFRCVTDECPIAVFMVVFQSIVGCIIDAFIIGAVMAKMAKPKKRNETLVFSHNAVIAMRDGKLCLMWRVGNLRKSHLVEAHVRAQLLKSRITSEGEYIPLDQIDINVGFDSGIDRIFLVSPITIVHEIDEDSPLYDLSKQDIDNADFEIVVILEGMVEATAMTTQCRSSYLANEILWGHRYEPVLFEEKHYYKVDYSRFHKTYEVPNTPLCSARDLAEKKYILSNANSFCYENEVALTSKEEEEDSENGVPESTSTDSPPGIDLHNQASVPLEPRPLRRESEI
KCNQ1 pot: potentiators or activators of KCNQ1 channel, primary screen, cell-based, thallium flux, high-throughput; Potassium voltage-gated channel subfamily KQT member 1 (Homo sapiens), P51787; hit rate 0.35% among 310,000; B-score at 10 µM; CHO-K1 KCNQ1, thallium flux FluxOR fluorescence; hits give high values;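 active means fluorescence ratio B-score, a plate-corrected score, at least three library SD, with initial intensity B-score within 5 SD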
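Schedule – 37 °C overnight plating, 90-min dark dye load, 20-min compound pretreatment · System – stable KCNQ1 CHO-K1 line · Probe or stimulus – thallium- and potassium-containing depolarizing buffer · Measured by – kinetic FluxOR fluorescence, 10 s baseline plus 110 s post-stimulus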
KCNK9 inh: KCNK9 potassium channel inhibitors, primary screen, HEK293 cells, thallium flux; Potassium channel subfamily K member 9 (Homo sapiens), Q9NPC2; hit rate 1.2% among 310,000; FluxOR thallium flux fluorescence; hits give low values; B-score at 10 µM;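 active means ratio B-score over 3 SD below the library mean, with starting fluorescence within 5 SD of its mean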;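 further: negative B-score means less thallium flux so channel inhibition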
A number is an active result; – = inactive; · = not tested or not shown. Only some compounds are listed: those with a hit (about 3.7% of all), similar ones and a draw of the others.

SMILES	KCNQ1 inh	hERG rescue	KCNK3 block	Kir21 block	KCNQ1 pot	KCNK9 inh
S=C(Nc1cccc(Cl)c1)Nc1ccccc1Oc1ccccc1	8	–	–	–	–	–
Cc1cccc(C)c1OCC1CNC(=O)O1 (stereo not drawn)	–	6.5	–	–	–	–
CCOC(=O)C1=C(Cc2ccc(Cl)cc2)C(=O)c2ccccc2C1=O	10	–	–	–	–	–
O=C(Nc1ccccc1N1CCN(C(=O)c2ccccc2)CC1)c1cc2ccccc2o1	·	·	-9.7	·	·	·
O=[N+]([O-])c1ccc(NC(=S)N2CCc3ccccc32)cc1	9	–	–	–	–	–
CN(C)c1ccc2c(c1)OC(N)=C(C#N)C2c1cccc(F)c1 (stereo not drawn)	–	–	-10.8	–	–	-6.75
Cc1ccc(Cl)cc1-n1c(SCC(=O)NCCC2=CCCCC2)nc2n[nH]c(C)c2c1=N	–	–	–	–	–	-7.2
COc1ccc(-n2c(SCC(=O)Nc3ccccc3C)nc(O)c(Cc3ccccc3)c2=O)cc1	–	–	–	–	–	–
N#Cc1c2c(c(NCCN3CCOCC3)n3c1nc1ccccc13)CCCC2	–	–	-8.92	–	–	–
COc1cc2nc(Nc3ccc(F)cc3)nc(N)c2cc1OC	–	–	–	-5.9	–	–
COc1cccc(CC2(CO)CCCN(Cc3c(C)cc(C)cc3-n3cccn3)C2)c1 (stereo not drawn)	–	–	–	-5.4	–	–
COc1cc(Cl)c(CN2CCCC(CO)(Cc3ccccc3)C2)cc1OC (stereo not drawn)	–	–	–	–	–	–
CCn1cc(CN2CCCC(CO)(Cc3ccc(F)cc3)C2)c2ccccc21 (stereo not drawn)	–	–	–	-5.2	–	–
COc1ccc(NC(=O)CCc2nc3ccccc3[nH]2)cc1	–	–	–	–	–	–
Cc1ccc(CNC(=O)CCS(=O)(=O)c2ccc3c(c2)NC(=O)CS3)cc1	–	–	–	–	–	–
COc1cc(NC(=O)CSc2c3c(nc4ccccc24)CCC3)cc(OC)c1OC	–	–	–	–	–	–
COC(=O)NNC(=O)c1ccc(C(C)(C)C)cc1	–	–	–	–	–	–
O=C(Nc1ccccc1OC(F)F)C1CCCN1C(=O)c1cccs1 (stereo not drawn)	–	–	–	–	–	–
CN(Cc1cnccn1)Cc1nc(Cc2cccc(F)c2)no1	–	–	–	–	–	–
CCc1cccc(NC(=O)C2CCN(c3ncnc4sc(C)c(C)c34)CC2)c1	·	·	-10.8	·	·	·
O=C(CCC(=O)N1CCOc2ccccc21)Nc1ccccc1Br	–	–	–	–	–	–
COc1ccccc1CNCc1ccc(C)cc1	–	–	–	–	–	–
CCOC(=O)CSc1ccc(S(=O)(=O)N(CC)CC)cc1[N+](=O)[O-]	–	–	–	–	–	-6.8
CN(C)CCCNc1nc2sc3c(c2c(=O)n1CCc1ccccc1)CCCCC3	–	–	–	-5.44	–	–
CCOc1ccc(NS(=O)(=O)c2c(C)nc3sc(CC)nn3c2=O)cc1	·	·	–	·	·	·
SMILES	KCNQ1 inh	hERG rescue	KCNK3 block	Kir21 block	KCNQ1 pot	KCNK9 inh
O=C(CSc1ccc(-c2ccc(Br)cc2)nn1)N1CCOCC1	–	5.0	–	–	–	–
COc1ccccc1N(CC(=O)NCc1ccccc1C)S(=O)(=O)c1ccc(C)cc1	–	–	–	–	–	–
Cc1nc([N+](=O)[O-])cn1CC(=O)Nc1ccc([N+](=O)[O-])cc1	–	–	–	–	–	–
COc1cccc(C(=O)Nc2c(F)c(F)c(F)c(F)c2F)c1	–	–	–	–	–	–
C=CCn1c(Br)nc2c1c(=O)n(C)c(=O)n2C	–	–	–	–	–	–
c1ccc2c(c1)CCN(c1ncnc3c1[nH]c1ccccc13)C2	11	–	-8.7	–	–	–
COC(=O)CNc1nc(Cl)nc(Nc2ccc(C)cc2)n1	–	6.7	–	–	–	–
Cc1ccc(N2C(=O)c3ccccc3C2Nc2ccc(S(=O)(=O)N3CCOCC3)cc2)nc1 (stereo not drawn)	–	–	–	–	–	–
O=C(Cc1ccc(Br)cc1)c1ccc(O)cc1O	–	–	–	–	–	-8.24
Cc1ccc(Cl)c(OCCCCN(C)Cc2ccccc2)c1	–	–	–	-9.5	–	–
C=CCn1c(Br)nc2c1c(=O)[nH]c(=O)n2C	–	5.5	–	–	–	–
CCNC(=S)NNC(=O)c1cc(-c2cccnc2)nc2ccccc12	–	–	–	–	–	–
CC1CCCC(NC(=O)CNC(=S)N(Cc2ccccc2)Cc2cccs2)C1C (stereo not drawn)	9	–	–	–	–	–
CC(C)C1C(c2ccccc2)NC(c2ccccc2)CC1(O)c1ccc(F)cc1 (stereo not drawn)	7	–	–	–	–	–
COc1cc2c(cc1NC(=O)CSc1ccccn1)oc1ccccc12	–	–	–	–	–	-7.27
Cc1cc2nc(-c3cccnc3SCC(=O)NC(C)C)[nH]c2cc1C	–	–	–	–	–	–
CCCCCCCCn1c(N2CCN(c3cccc(Cl)c3)CC2)nc2c1c(=O)[nH]c(=O)n2C	–	–	–	–	–	–
Cn1c(NC(=O)Cc2cccc3ccccc23)cc(=O)n(C)c1=O	–	–	–	–	–	–
N#C/C(=N\Nc1ccccc1F)c1nc(-c2ccccc2)cs1	–	18	–	–	–	–
CC1c2ccsc2CCN1S(=O)(=O)c1cccs1 (stereo not drawn)	–	–	–	-6.25	–	–
COc1cc(NC(=O)c2ccc(S(=O)(=O)N(C)c3ccccc3)cc2)cc(OC)c1	·	·	-9.08	·	·	·
COc1cc(C)c(NC(=S)Nc2ccc(Cl)c(Cl)c2)cc1OC	6	–	–	–	–	–
Cc1c(C)c2ccc(OCC(=O)Nc3cccnc3)cc2oc1=O	–	–	–	–	–	–
COc1cccc(NC(=O)CCNS(=O)(=O)c2ccc3c(c2)CC(C)N3C(=O)C2CC2)c1 (stereo not drawn)	–	–	–	–	–	–
Cc1ccc(NC(=O)c2sc3ncnc(N4CCN(c5ccccn5)CC4)c3c2C)c(C)c1	–	–	–	–	–	–
